According to publication PMC9273292 (Journal of Ethnopharmacology, 2022):
pIC50: −log10 of the molar value.

Key:
[1] = CCK-8 cytotoxicity assay; assay type: cell-based; details: human, HRT-18 cells
In short: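 Viability of HRT-18 cells is read by CCK-8 per the kit protocol. Cells are kept in RPMI 1640 with 10% FBS, sodium pyruvate, NEAA and 0.025M HEPES at 37 °C, 5% CO2. Run in triplicate. CC50 comes from a four-parameter log(inhibitor) vs response fit of mean values.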

[2] = system: HCoV-OC43; assay: Immunofluorescence analysis of HCoV-OC43 nucleocapsid in infected HRT-18 cells; assay type: cell-based, human coronavirus OC43; details: 4 μM, 48 hpi
[3] = system: Mpro; details: SARS-CoV-2 model; ref Alhadrami et al., 2021; cited from earlier work
[4] = system: Mpro; details: cited from earlier work
[5] = target: SARS-CoV-2 Nsp14N7 methyltransferase (Severe acute respiratory syndrome coronavirus 2, UniProt P0DTD1); assay: Nsp14N7-MTase inhibition assay; assay type: biochemical
[6] = system: HCoV-OC43; assay: Cytopathic effect; assay type: cell-based, human coronavirus OC43; details: 100 TCID50, 72 hpi, two-fold serial dilutions
In short: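 Confluent cell monolayers are infected with 100 TCID50 HCoV-OC43 (titre by Reed-Muench) and given two-fold serial dilutions of test compound. At 72 hpi, CPE (lysis, rounding, vacuolization) is scored by phase-contrast microscopy; absence of CPE is taken as activity. Remdesivir is the positive control.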

[7] = system: HCoV-OC43; assay: Antibody-based EC50 assay; assay type: cell-based, human coronavirus OC43; details: CC50/EC50, HRT-18 cells
In short: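 HRT-18 cells (RPMI 1640, 10% FBS, 37 °C, 5% CO2) infected with HCoV-OC43 and treated with test compound. Viral nucleocapsid is detected with an anti-OC43 nucleocapsid antibody. Run in triplicate. EC50 comes from a four-parameter log(inhibitor) vs response fit of mean values. SI = CC50/EC50.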

[8] = system: HCoV-OC43; assay: Transmission electron microscopy of infected HRT-18 cells; assay type: cell-based, human coronavirus OC43; details: 4 μM, 48 hpi
In short: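 HRT-18 monolayers are inoculated with 100 TCID50 HCoV-OC43 for 2 h at 37 °C. Inoculum is then replaced by RPMI 1640 with 2% FBS containing test compound or DMSO. At 48 hpi, virus particles are examined by negative staining under transmission electron microscopy.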

[9] = target: recombinant SARS-CoV-2 PLpro (Severe acute respiratory syndrome coronavirus 2, UniProt P0DTD1); assay: PLpro inhibition assay; assay type: biochemical

Compound	CC50 [1] [µM]	fluorescence signal of virus particles (HCoV-OC43 nucleocapsid) [2]	concentration inhibiting Mpro activity [3] [µmol/L]	concentration inhibiting Mpro activity by competitive inhibition [4] [µmol/L]	pIC50 [5]	inhibition of CPE caused by HCoV-OC43 infection [6]	Selective index (SI) [7]	viral particles in infected cells under TEM [8]	pIC50 [9]
C=C(C)[C@@H]1CC[C@]2(C(=O)O)CC[C@]3(C)[C@H](CC[C@@H]4[C@@]5(C)CC[C@H](O)C(C)(C)[C@@H]5CC[C@]43C)[C@@H]12 [Compound 1, betulinic acid]	19.4	substantially reduced the fluorescence signal of virus particles	14.55	10	5.95	showed antiviral activity	8.04	no viral particles were detected	5.69
O=c1c(O)c(-c2ccc(O)c(O)c2)oc2cc(O)cc(O)c12 [Compound 11, quercetin]	34	–	–	–	–	showed antiviral activity	7.29	–	–
O=C1C[C@@H](c2ccc(O)cc2)Oc2cc(O)cc(O)c21 [Compound 5, naringenin]	–	–	–	–	–	showed antiviral activity	–	–	–
O=C1C[C@@H](c2ccc(O)c(O)c2)Oc2cc(O)cc(O)c21 [Compound 8, eriodictyol]	–	–	–	–	–	showed antiviral activity	–	–	–
C[C@H]1[C@H](C)CC[C@]2(C)CC[C@]3(C)C(=CC[C@@H]4[C@@]5(C)CC[C@H](O)C(C)(C)[C@@H]5CC[C@]43C)[C@H]12 [Compound 2, α-amyrin]	24	–	–	–	–	showed antiviral activity	6.03	–	–
